Data set [1] has as its target Vascular endothelial growth factor receptor 3 (Homo sapiens, UniProt P35916). As to the kind of experiment: Inhibition of human VEGFR3 expressed in baculovirus insect cell system.
The target of data set [2] is Vascular endothelial growth factor receptor 1 (Homo sapiens, UniProt P17948). The data set can be described thus: Inhibition of human VEGFR1 expressed in baculovirus insect cell system.
Data set [3] concerns the target Vascular endothelial growth factor receptor 2 (Homo sapiens, UniProt P35968). The data set can be described thus: Inhibition of human VEGFR2 expressed in baculovirus insect cell system.
Data set [4] has as its system Mus musculus. The data set can be described thus: Inhibition of MPTP-induced increase in pMKK4 levels in mouse at 1 mg/kg, sc administered 2 hrs before MPTP challenge followed by 10 mg/kg, sc 2 hrs after MPTP challenge.
In data set [5] the target is Mitogen-activated protein kinase kinase kinase 11 (Homo sapiens, UniProt Q16584). As to the kind of experiment: Inhibition of GST-fused human MLK3. In outline: (§1)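 GST fusions of human MLK kinase domains from baculovirus (50 ng MLK1_KD, 150 ng MLK2_KD/LZ, 100 ng MLK3_KD), substrate 500 µg/mL myelin basic protein. Buffer 20 mM Hepes pH 7.2, 5 mM EGTA, 15 mM MgCl2, 1 mM DTT, 25 mM β-glycerophosphate, 0.1% BSA, 2% DMSO.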
Mitogen-activated protein kinase kinase kinase 11, sequence (Q16584 whole entry, the tested form may be a part): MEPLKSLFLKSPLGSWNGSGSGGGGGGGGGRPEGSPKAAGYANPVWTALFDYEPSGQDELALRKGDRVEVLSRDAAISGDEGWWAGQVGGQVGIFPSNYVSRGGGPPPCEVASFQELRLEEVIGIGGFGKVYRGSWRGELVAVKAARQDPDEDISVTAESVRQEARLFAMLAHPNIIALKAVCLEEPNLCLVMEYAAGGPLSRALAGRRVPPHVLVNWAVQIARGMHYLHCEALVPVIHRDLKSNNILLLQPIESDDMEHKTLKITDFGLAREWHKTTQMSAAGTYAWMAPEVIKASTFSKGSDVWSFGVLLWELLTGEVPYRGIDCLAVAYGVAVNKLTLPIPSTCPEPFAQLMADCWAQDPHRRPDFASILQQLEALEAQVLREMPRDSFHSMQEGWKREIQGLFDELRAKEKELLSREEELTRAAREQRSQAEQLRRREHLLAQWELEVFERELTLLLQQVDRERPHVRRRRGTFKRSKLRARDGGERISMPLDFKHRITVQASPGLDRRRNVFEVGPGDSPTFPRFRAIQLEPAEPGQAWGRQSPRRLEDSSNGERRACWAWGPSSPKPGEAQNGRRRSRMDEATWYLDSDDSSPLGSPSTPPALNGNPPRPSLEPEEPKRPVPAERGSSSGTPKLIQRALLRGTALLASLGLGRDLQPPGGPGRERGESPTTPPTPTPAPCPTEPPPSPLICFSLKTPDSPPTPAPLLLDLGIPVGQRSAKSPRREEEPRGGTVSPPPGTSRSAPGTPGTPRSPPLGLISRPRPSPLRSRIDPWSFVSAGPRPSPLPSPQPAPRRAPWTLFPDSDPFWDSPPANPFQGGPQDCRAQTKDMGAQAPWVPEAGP

A further data set has as its system SH-SY5Y. The data set can be described thus: Neuroprotective activity against human SH-SY5Y cells assessed as inhibition of MPP+-induced cell death. Type of data set: functional, cell-based.
Data set [6] concerns the target T1, Mitogen-activated protein kinase kinase kinase 9 (Homo sapiens, UniProt P80192). As to the kind of experiment: Inhibition of GST-fused human MLK1 expressed in CHO cells assessed as MKK4 phosphorylation. Type of data set: cell-based. An outline of the steps: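 CHO cells transfected with MLK1 plus dominant-negative MKK4 cDNA; phospho-MKK4 quantified by ELISA; IC50 derived.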

Data set [7] has as its target High affinity nerve growth factor receptor (Homo sapiens, UniProt P04629). The data set can be described thus: Inhibition of human TrkA expressed in baculovirus insect cell system.
A short description of data set [8]: Oral bioavailability in Sprague-Dawley rat at 5 mg/kg. Type of data set: ADME, organism-based. The settings on record: in vivo. In outline: (§2)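 Rat PK: iv dose into lateral tail vein in 3% DMSO/30% solutol/67% PBS; oral gavage in 50% Tween 80/40% propylene carbonate/10% propylene glycol, rats fasted overnight before oral dosing. Serial tail-vein blood at seven times over 6 h into heparinized tubes. Plasma protein-precipitated with acetonitrile, analysed with internal standard by LC-MS/MS. Bioavailability from iv versus po AUCs.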

A short description of data set [9]: Half life in Sprague-Dawley rat at 1 mg/kg, iv. The class given is ADME, organism-based. Details: dose 1 mg/kg, route intravenous. Conditions: in vivo. An outline of the steps: as §2
Data set [10] has as its target T1, Mitogen-activated protein kinase kinase kinase 9. As to the kind of experiment: Inhibition of GST-fused human MLK1. An outline of the steps:
as §1

Data set [11] is described as follows: Cmax in Sprague-Dawley rat at 5 mg/kg, po. Type of data set: ADME, organism-based. Details: dose 5 mg/kg, route oral. The settings on record: in vivo. An outline of the steps:
as §2

Data set [12] deals with Serine/threonine-protein kinase Chk1/2 (Homo sapiens, UniProt O96017+O14757). As to the kind of experiment: Inhibition of human CHK1/2 expressed in baculovirus insect cell system.
For data set [13], the target named is Fibroblast growth factor receptor 1 (Homo sapiens, UniProt P11362). The data set can be described thus: Inhibition of human FGFR1 expressed in baculovirus insect cell system.
The nature of data set [14]: Inhibition of human IRK expressed in baculovirus insect cell system.
Data set [15] can be described thus: Metabolic stability in rat liver S9 fraction after 2 hrs in presence of NADPH. Type of data set: ADME, subcellular. Conditions: read-out: Stability. In outline:
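Incubated 2 h in rat liver S9 preparation with NADPH; percent parent remaining reported.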

In data set [16] the target is T2, Dual specificity mitogen-activated protein kinase kinase 4 (Homo sapiens, UniProt P45985).
T2 sequence (P45985 whole entry): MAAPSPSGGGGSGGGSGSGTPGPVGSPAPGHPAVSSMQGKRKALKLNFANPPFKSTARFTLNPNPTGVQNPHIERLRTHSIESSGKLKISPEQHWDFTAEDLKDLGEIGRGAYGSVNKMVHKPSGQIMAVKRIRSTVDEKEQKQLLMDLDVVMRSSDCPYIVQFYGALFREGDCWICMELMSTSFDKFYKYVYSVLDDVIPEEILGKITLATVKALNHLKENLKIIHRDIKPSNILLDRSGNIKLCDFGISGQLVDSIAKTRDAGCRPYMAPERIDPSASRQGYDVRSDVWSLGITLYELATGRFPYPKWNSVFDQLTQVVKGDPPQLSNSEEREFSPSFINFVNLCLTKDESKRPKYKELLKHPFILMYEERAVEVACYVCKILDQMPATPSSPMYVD
The data set can be described thus: Inhibition of human MKK4/7 expressed in baculovirus insect cell system.

Data set [17] is described as follows: Clearance in Sprague-Dawley rat at 1 mg/kg, iv. Details: dose 1 mg/kg, route intravenous. The settings on record: in vivo. Type of data set: ADME, organism-based. An outline of the steps:
as §2

For data set [18], the target named is Mitogen-activated protein kinase kinase kinase 10 (Homo sapiens, UniProt Q02779). As to the kind of experiment: Inhibition of human MLK2 expressed in baculovirus insect cell system. In outline: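 GST fusions of human MLK kinase domains from baculovirus (50 ng MLK1_KD, 150 ng MLK2_KD/LZ, 100 ng MLK3_KD), substrate 500 µg/mL myelin basic protein. Buffer 20 mM Hepes pH 7.2, 5 mM EGTA, 15 mM MgCl2, 1 mM DTT, 25 mM β-glycerophosphate, 0.1% BSA, 2% DMSO. […] 15 min at 37 °C, TCA precipitation, scintillation counting. IC50 by variable-slope sigmoidal fit, average of duplicates within 20%.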

A short description of data set [19]: Plasma concentration in mouse at 6.7 mg/kg, po administered 2 hrs before MPTP challenge followed by 40 mg/kg, sc 2 hrs after MPTP challenge. The settings on record: other: po followed by sc. Type of data set: ADME, organism-based. An outline of the steps:
(§3)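 Mice dosed orally at 6.7 mg/kg 2 h before and 2 h after MPTP (40 mg/kg sc). Substantia nigra dissected 2 h after second dose; pMKK4 measured by immunoblot against treated and control groups. Plasma drug levels taken 2 h after dosing (4 h post-MPTP).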

Data set [20] deals with Mus musculus. The data set can be described thus: Inhibition of MPTP-induced increase in pMKK4 levels in mouse at 6.7 mg/kg, po administered 2 hrs before MPTP challenge followed by 40 mg/kg, sc 2 hrs after MPTP challenge. Type of data set: functional. Details: Activity: scale not given: the % may be the effect or the level left. In outline:
as §3

The target in data set [21] is Mitogen-activated protein kinase 14 (Homo sapiens, UniProt Q16539). As to the kind of experiment: Inhibition of human P38alpha expressed in baculovirus insect cell system.
Mitogen-activated protein kinase 14, sequence (Q16539 whole entry): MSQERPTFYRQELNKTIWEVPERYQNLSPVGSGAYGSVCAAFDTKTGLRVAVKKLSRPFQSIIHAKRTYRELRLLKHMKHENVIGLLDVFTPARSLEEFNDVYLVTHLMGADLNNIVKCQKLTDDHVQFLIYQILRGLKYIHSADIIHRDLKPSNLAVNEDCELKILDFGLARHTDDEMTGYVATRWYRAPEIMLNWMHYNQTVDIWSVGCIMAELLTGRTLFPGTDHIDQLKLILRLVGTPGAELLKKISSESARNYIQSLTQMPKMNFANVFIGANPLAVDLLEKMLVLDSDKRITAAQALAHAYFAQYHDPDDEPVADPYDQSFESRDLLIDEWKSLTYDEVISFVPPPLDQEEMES
The nature of data set [22]: AUC in Sprague-Dawley rat at 5 mg/kg, po. Type of data set: ADME, organism-based. Details: dose 5 mg/kg, route oral. The settings on record: plasma. An outline of the steps:
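Rats were fasted overnight, then dosed by oral gavage in 50% Tween 80, 40% propylene carbonate and 10% propylene glycol. Serial heparinized blood samples were taken from the lateral tail vein at seven times over 6 h. Plasma was deproteinized with acetonitrile and analysed for drug against an internal standard by LC-MS/MS.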

For the next data set, the target named is Cyclin-dependent kinase. The data set can be described thus: Inhibition of human CDK expressed in baculovirus insect cell system.
A short description of data set [23]: Volume of distribution in Sprague-Dawley rat at 1 mg/kg, iv. Type of data set: ADME, organism-based. Details: dose 1 mg/kg, route intravenous. The settings on record: in vivo. In outline: as §2
The target in data set [24] is c-Jun N-terminal kinase, JNK (Homo sapiens, UniProt P45983+P53779+P45984). The data set can be described thus: Inhibition of human JNK expressed in baculovirus insect cell system.
Data set [25] deals with Mus musculus. As to the kind of experiment: Neuroprotective activity against MPTP-induced loss of striatal dopamine markers in po dosed mouse administered twice daily. Type of data set: functional, organism-based. In outline:
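Mouse MPTP neurotoxicity: low dose 20 mg/kg sc, assessing striatal DA terminals by GBR-12935 binding; high dose 40 mg/kg sc, assessing striatal DA markers and substantia nigra cell bodies by TH immunoreactivity. Test compounds given orally, q.d. or b.i.d.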

Data set [26] deals with Tyrosine-protein kinase Fyn (Homo sapiens, UniProt P06241). The data set can be described thus: Inhibition of human Fyn kinase expressed in baculovirus insect cell system.
The target in the next data set is Protein kinase C (PKC). The data set can be described thus: Inhibition of human PKC expressed in baculovirus insect cell system.
Data set [27] can be described thus: Half life in Sprague-Dawley rat at 5 mg/kg, po. Type of data set: ADME, organism-based. Details: dose 5 mg/kg, route oral. Conditions: in vivo. In outline: as §2
Data set [28] is described as follows: AUC in Sprague-Dawley rat at 1 mg/kg, iv. The settings on record: plasma. Set-up: dose 1 mg/kg, route intravenous. The class given is ADME, organism-based. In outline: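 Single intravenous dose into the lateral tail vein in 3% DMSO, 30% solutol and 67% phosphate-buffered saline. Serial heparinized blood samples were taken from the lateral tail vein at seven times over 6 h. Plasma was separated by centrifugation, deproteinized with acetonitrile and analysed for drug against an internal standard by LC-MS/MS.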

The source made the active and inactive calls. No cut-off for these calls is given here.

T1 sequence (P80192 whole entry, the tested form may be a part): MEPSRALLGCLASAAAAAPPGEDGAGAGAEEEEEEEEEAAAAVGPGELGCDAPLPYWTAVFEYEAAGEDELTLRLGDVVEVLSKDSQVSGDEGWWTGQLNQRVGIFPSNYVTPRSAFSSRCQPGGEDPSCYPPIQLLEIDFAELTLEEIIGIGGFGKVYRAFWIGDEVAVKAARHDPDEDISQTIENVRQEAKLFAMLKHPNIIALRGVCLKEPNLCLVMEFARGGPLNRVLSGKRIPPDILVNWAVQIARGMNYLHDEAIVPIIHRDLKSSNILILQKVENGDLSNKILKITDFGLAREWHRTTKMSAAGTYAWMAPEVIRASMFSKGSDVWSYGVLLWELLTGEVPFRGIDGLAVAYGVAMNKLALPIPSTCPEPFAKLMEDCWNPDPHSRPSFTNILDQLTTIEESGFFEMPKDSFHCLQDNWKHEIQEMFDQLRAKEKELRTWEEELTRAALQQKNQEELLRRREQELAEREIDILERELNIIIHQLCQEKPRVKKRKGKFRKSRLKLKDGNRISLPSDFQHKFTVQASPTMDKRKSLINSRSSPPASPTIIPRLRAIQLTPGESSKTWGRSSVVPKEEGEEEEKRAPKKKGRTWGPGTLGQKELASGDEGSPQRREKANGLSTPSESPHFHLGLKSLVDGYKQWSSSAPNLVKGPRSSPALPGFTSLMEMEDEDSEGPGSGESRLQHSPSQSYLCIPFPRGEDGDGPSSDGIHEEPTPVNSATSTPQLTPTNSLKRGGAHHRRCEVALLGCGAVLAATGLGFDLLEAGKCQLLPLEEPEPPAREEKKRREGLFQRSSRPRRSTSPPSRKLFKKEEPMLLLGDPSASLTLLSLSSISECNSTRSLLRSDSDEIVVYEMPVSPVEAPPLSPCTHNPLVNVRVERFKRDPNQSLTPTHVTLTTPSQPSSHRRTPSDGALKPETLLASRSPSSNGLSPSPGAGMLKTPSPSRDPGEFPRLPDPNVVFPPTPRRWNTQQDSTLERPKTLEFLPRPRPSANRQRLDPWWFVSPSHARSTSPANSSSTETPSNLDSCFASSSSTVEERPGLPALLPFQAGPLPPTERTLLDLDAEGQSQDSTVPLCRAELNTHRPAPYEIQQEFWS
Vascular endothelial growth factor receptor 2, sequence (P35968 whole entry): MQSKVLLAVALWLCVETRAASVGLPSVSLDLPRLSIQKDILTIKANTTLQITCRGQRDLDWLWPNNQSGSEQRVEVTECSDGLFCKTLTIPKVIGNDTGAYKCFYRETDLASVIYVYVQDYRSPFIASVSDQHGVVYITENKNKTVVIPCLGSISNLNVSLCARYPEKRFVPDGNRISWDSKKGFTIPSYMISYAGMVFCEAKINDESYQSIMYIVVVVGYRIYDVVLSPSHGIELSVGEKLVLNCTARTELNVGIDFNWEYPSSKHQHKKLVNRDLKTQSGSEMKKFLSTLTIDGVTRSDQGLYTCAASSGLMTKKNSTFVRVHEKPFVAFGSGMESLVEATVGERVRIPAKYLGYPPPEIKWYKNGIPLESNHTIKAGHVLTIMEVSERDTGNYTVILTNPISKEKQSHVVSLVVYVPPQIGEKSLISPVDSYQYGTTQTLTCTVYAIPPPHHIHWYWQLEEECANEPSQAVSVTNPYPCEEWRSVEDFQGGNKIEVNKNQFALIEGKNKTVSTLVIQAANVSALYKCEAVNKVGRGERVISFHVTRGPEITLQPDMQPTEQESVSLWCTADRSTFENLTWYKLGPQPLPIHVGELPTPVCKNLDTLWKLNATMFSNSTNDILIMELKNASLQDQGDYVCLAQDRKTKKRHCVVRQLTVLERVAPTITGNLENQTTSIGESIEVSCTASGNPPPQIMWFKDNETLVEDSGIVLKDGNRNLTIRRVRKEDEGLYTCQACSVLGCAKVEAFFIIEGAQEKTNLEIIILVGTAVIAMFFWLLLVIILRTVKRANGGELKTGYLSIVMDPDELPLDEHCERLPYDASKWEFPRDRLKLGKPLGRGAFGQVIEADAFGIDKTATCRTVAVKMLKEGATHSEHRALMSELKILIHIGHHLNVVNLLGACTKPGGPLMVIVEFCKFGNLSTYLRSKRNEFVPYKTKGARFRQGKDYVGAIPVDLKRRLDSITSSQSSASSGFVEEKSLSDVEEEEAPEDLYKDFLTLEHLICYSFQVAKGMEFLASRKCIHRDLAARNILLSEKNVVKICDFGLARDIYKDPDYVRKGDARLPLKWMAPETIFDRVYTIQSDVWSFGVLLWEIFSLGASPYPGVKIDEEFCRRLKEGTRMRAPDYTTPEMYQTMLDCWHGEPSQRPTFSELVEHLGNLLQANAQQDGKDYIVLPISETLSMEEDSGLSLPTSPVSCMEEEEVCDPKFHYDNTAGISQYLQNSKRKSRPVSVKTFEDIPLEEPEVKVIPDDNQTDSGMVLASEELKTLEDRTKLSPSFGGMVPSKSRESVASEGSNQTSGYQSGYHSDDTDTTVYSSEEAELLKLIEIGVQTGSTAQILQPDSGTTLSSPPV
Vascular endothelial growth factor receptor 3, sequence (P35916 whole entry): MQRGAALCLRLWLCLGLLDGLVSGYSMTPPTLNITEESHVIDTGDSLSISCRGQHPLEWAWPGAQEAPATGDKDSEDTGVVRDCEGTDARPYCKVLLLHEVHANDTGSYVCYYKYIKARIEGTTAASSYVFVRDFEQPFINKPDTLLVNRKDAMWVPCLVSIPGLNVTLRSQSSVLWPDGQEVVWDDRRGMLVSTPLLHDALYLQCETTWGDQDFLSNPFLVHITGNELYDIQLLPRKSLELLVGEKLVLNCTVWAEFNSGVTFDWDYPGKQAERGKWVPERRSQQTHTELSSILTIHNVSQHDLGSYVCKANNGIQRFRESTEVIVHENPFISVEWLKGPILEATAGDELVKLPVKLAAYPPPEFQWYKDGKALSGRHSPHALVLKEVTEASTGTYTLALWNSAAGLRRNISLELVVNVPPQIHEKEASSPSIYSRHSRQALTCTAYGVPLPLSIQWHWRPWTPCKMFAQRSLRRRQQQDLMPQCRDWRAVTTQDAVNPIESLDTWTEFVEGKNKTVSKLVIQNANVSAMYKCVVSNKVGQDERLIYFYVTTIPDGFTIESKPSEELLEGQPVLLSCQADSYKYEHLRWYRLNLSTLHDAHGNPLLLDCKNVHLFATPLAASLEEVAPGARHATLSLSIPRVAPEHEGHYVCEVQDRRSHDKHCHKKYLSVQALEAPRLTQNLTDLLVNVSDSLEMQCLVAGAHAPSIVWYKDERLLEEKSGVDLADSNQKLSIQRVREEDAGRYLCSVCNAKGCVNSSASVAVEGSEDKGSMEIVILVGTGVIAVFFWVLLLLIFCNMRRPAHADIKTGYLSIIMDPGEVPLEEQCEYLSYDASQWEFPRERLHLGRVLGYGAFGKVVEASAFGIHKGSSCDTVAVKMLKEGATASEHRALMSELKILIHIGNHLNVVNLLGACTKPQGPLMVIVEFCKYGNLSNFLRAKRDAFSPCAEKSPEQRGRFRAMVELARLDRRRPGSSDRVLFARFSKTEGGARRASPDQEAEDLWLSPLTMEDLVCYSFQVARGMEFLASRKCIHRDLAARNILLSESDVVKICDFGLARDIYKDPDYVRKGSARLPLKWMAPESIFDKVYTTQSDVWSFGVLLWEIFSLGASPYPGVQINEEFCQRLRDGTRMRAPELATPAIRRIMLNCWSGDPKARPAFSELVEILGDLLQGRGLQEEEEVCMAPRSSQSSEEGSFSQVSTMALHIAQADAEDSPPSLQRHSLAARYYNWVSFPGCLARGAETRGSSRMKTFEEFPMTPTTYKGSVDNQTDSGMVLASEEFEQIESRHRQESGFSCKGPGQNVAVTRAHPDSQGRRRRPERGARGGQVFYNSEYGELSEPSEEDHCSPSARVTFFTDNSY

Regarding `CCSCc1ccc2c(c1)c1c3c(c4c5cc(CSCC)ccc5n5c4c1n2[C@H]1C[C@](O)(C(=O)OC)[C@]5(C)O1)CNC3=O` [CEP-1347], the IC50 in data set [1] came out at 39 nM; in data set [2] it was 209 nM; in data set [3] it was 43 nM; in data set [5] it was 64 nM; in the data set with SH-SY5Y it was 5.3 nM; in [6] it was 72 nM. The “inhibition (INH)” value with Mus musculus [4] is 45%.

For `CC(C)Oc1ccc2c(c1)CCc1c-2c2c(c3c4ccccc4n(CCO)c13)CNC2=O`, the IC50 in [7] was 1050 nM; in data set [1], 2460 nM; in [2], > 10000 nM; in data set [3], 3380 nM; in [10], 26 nM; in data set [5] it was 65 nM. For the same compound, the IC50 in [12] is > 10000 nM; in [13], > 10000 nM; in [14] it was > 10000 nM; in data set [16], > 3000 nM; in [18] it was 1860 nM; in data set [21] it was > 10000 nM. In addition, the half-inhibitory concentration (IC50) was > 10000 nM at Cyclin-dependent kinase; > 30000 nM in data set [24]; 1190 nM in [26]; > 6000 nM on Protein kinase C (PKC); 43 nM in the data set with SH-SY5Y; 33 nM in data set [6]. The compound also gave a bioavailability in data set [8] of 37%. In addition, the half-life in data set [9] was 48 min; in [27], 66 min. In data set [11], this compound displayed a Cmax of 339 ng/mL. For the same compound, in data set [15], the remaining at 2 h was determined as 44%. Moreover, the clearance in data set [17] came out at 28 mL/min/kg. This compound showed a concentration at 2 h in data set [19] of 580 nM. The compound further yielded an Activity in the data set on Mus musculus [20] of 64%. Also, the AUC in data set [22] amounted to 1070 ng·h/mL; in [28], 579 ng·h/mL. This compound registered a Vd in [23] of 2 L/kg. Further, the outcome with Mus musculus [25] was Active.

A word on the IC50: it is the point on the concentration scale where inhibition reaches its midpoint. A word on the bioavailability: it is the share of a dose that reaches the circulation, judged against a reference dose that is usually intravenous. The half-life is how long it takes for the measured level to halve. A word on the Cmax: it is the maximum level reached in the sampled fluid or tissue. One may read the clearance as the rate of elimination divided by the concentration. A word on the AUC: it is the area under the concentration-time curve, a measure of exposure. Broadly, the Vd is the apparent volume that relates the amount in the body to the concentration in plasma or blood.
